High-throughput results: PubChem, several laboratories
Sampled rows, rich in hits. Any-hit rate of the full collection: about 1.3%.
TDP2 absorb – TDP2 (human) inhibition, absorbance primary screen; 370,000 compounds, 0.34% hits; AID 720702; recombinant TDP2, T5PNP hydrolysis, p-nitrophenol absorbance 415 nm; inhibition, % at 12.8 µM;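 active means inhibition above the mean of all tested compounds plus 3 SD, set per campaign, cut at about 25% in these data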;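 further: 0% = DMSO with enzyme and 100% = buffer with substrate but no TDP2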
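Incubation: 2 h at 37 °C; Test system: recombinant human TDP2; Quantity: enzyme 120 nM; Read-out basis: percent inhibition; Medium: 50 mM Tris-HCl pH 7.5 with Mg2+, KCl, DTT, BSA; Repeats: single replicate; Compound: 12.8 µM single point, 1% DMSO; Signal: epi absorbance; Reagent: 5 mM T5PNP chromogenic substrate; Benchmarks: no-enzyme high, DMSO-plus-enzyme low.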
NSD2 inh – NSD2 (human) methyltransferase inhibition; O96028; NSD2 peptide methylation, AlphaScreen, 120 min; inhibition, % at 12.5 µM; 310,000 compounds, 0.54% hits; AID 743445; in the data active means inhibition above about 50%
LEDGF integ inh – blocks HIV-1 LEDGF/p75-dependent DNA integration | TR-FRET IN-LEDGF/p75 DNA integration, Eu/Cy5 | inhibition, % at 3.7 µM | 370,000 compounds, 0.64% hits | AID 743269;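 active means inhibition above the screen-wide mean plus 3 SD, cut at about 13% in these data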;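 further: signal is the Cy5 over europium emission ratio at 671 and 618 nm; 0% = plate median of compound wells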
Casp6 inh – inhibitors of human caspase-6. 350,000 compounds, 0.53% hits. purified caspase-6, Z-VEID-R110 cleavage fluorescence. P55212. inhibition, % at 12.5 µM;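 active means mean inhibition across replicates at least about 35%, with every replicate also reaching that limit, limit read from the data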;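 further: 0% = median of neutral control wells and 100% = no fluorescence left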
Target sequence (P55212 24-179 limits assumed): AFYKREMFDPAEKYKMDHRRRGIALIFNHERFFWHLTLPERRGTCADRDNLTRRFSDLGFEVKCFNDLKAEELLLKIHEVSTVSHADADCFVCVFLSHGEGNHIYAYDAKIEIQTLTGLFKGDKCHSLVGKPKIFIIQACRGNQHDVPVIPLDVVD
Target sequence (P55212 194-293 limits assumed): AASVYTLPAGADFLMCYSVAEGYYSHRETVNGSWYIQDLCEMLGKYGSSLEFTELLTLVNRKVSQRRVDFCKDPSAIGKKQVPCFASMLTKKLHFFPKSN
UCH37 inh – inhibitors of human deubiquitinating enzyme UCH37; Q9Y5K5; purified proteasome/UCH37, Ub-AMC cleavage fluorescence; inhibition, % (no concentration beside the values); 330,000 compounds, 0.33% hits; AID 588478;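 active means mean inhibition over replicate wells above about 20%, limit read from the data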;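 further: 0% = compound-free wells with enzyme and 100% = wells lacking proteasome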
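Material: human UCH37 enzyme supplied as purified proteasome complex. Measure: % inhibition of Ub-AMC cleavage fluorescence. Medium: pH 7.4 Tris-HCl (50 mM) with ovalbumin, ATP-MgCl2, DTT. Times: 30 min preincubation with enzyme, 25 min cleavage at room temperature. Detection: AMC fluorescence intensity at 355/460 nm.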
IN multimer up – counter-screen for LEDGF/p75 integration inhibitors: HIV-1 integrase multimerization activators; shares compounds with LEDGF integ inh; TR-FRET HIV-1 integrase multimerization, biochemical; activation, % at 7.7 µM; 2,000 compounds, 17% hits; AID 1053131; in the data active means activation above about 8.9%
TR-FRET interf – optically interferes with TR-FRET readout in LEDGF counter-screen. inhibition, % at 7.7 µM. 2,000 tested, under 10 active. shares compounds with LEDGF integ inh. TR-FRET optical interference counterscreen, HIV-1 IN multimerization;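 active means inhibition above the mean over all tested compounds plus 3 SD, which no compound reached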;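 further: 0% = integrase with antibodies and DMSO and 100% = antibodies without integrase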
IN-LEDGF confirm – confirmation of HIV-1 LEDGF/p75-dependent integration inhibitors | shares compounds with LEDGF integ inh | TR-FRET LEDGF/p75-dependent HIV-1 integration, biochemical | inhibition, % at 3.7 µM | 2,000 compounds, 36% hits | AID 1053136; in the data active means inhibition above about 14%
Active calls of the source: *; · = no result shown.

SMILES	TDP2 absorb	NSD2 inh	LEDGF integ inh	Casp6 inh	UCH37 inh	IN multimer up	TR-FRET interf	IN-LEDGF confirm
CC(=NNC(=O)c1cccc(F)c1)c1ccc(NC(=O)Cc2ccccc2)cc1	·	·	·	·	3	·	·	·
Cc1ccc(C(=O)Nc2cccc(C(=O)NN=Cc3ccccc3F)c2)cc1	·	·	·	·	1	·	·	·
Cc1nc(NC(=O)CSc2cc(C)c3ccccc3n2)c(Cl)cc1Cl	-1	-1	-1	·	-2	·	·	·
COCCNC(=O)C1(S(=O)(=O)c2ccccc2)CC=CC1	-13	·	24*	1	3	0	0	0
CC(=NNC(=O)c1cc(-c2cccc([N+](=O)[O-])c2)n[nH]1)c1ccccc1O	·	·	·	·	2	·	·	·
CN(CCC#N)C(=O)COC(=O)c1c2c(nc3ccccc13)/C(=C\c1ccco1)CC2	1	·	50*	14	-24	21*	-104	70*
Nc1cc(=O)[nH]c(SCC(=O)Nc2ccc([N+](=O)[O-])cc2)n1	8	2	-7	1	8	·	·	·
Cc1ccc(C=NNC(=O)c2cc(-c3ccccc3)nc3ccccc23)o1	·	·	·	·	1	·	·	·
O=C(COC(=O)/C=C/c1ccco1)Nc1ccccc1	4	·	4	18	4	·	·	·
O=C1/C(=C/c2cccs2)SC(=S)N1NS(=O)(=O)c1ccccc1	-26	6	4	13	5	·	·	·
COc1ccc(-c2c(-c3cc(OC)cc(OC)c3)n(C)c3ccc(-c4ccc(OC)nc4)cc23)cc1	-6	·	19*	-3	-49	1	-5	-5
C(=C\c1ccc2nncn2c1)/c1ccccc1	3	4	14*	12	·	-4	15	13
Cc1ccc(C(=O)N/N=C/C=C/c2ccccc2)o1	6	0	4	-3	·	·	·	·
COc1ccc(-c2nn(-c3ccccc3)cc2C=NO)cc1OC	·	·	·	·	0	·	·	·
COc1c(-c2ccc(O)cc2)oc2cc(O)cc(O)c2c1=O	-9	·	15*	34	3	9	-43	45*
COc1ccc(CNC(=O)C2(CC3CC(c4ccccc4)=NO3)CCN(C(=O)C3(C)CC3)CC2)cc1 (configuration not stated)	-14	·	5	·	0	·	·	·
COC(=O)c1cccc(NC(=O)Cn2nnc3ccccc32)c1	5	-6	19*	·	3	1	-5	-1
O=C(O)c1cc(-c2ccc(/C=C3\NC(=O)N(c4ccc(Cl)cc4)C3=O)o2)ccc1Cl	3	33	15*	40*	-25	1	-7	27*
COc1cccc(-c2cnc3c(NC=O)cc(-c4ccoc4)cn23)c1	4	4	13*	4	·	1	-7	5
CC(=O)Nc1ccc(NC(=O)CC(C)=NNC(=O)COc2cc(C)c(Br)cc2Br)cc1	·	·	·	·	7	·	·	·
CC(CCc1ccccc1)NC(=S)NC(=O)c1ccco1 (configuration not stated)	-9	46	2	-1	3	·	·	·
CCOC(=O)c1c(C)c(C(=O)NCc2ccccc2OC)c(C)n1C	-10	0	6	0	-3	·	·	·
COc1ccc(-n2c(Cn3c(=O)sc4ccccc43)nnc2SCC(=O)N2CCCC2)cc1	-3	·	32*	2	2	0	2	-1
O=C1NC(=Nc2ccc(O)cc2)S/C1=C\C=C\c1ccco1	18	15	39*	13	13	18*	-93	53*
CC1(C(=O)Nc2ccc3nc[nH]c3c2)CCN1C(=O)C1(c2ccccc2)CCCC1 (configuration not stated)	-5	5	25*	1	·	-2	9	-4
CCCNC(=O)C1(C)CCCN(C(=O)c2cc(C)nn2C(C)(C)C)C1 (configuration not stated)	2	-3	28*	12	·	-4	18	0
C(=N\NC1=Nc2cccc3cccc1c23)/c1ccccc1	-1	0	19*	·	·	0	-1	-7
